According to ChEMBL document CHEMBL1629603, “Voriconazole increases while itraconazole decreases plasma meloxicam concentrations” (Antimicrob Agents Chemother, 2009):
Each block holds one molecule with its values, some of them ahead of it. Active and inactive are the calls of the source. The calls are words filed in the database; no cut-off is given here.

Legend:
Homo sapiens [1] = assay: Inhibition of TxB2 production in human blood at 15 mg, po after 8 hrs by enzyme immunoassay pretreated with voriconazole at 400 mg, po every 12 hrs for 1 day and 200, po mg every 12 hrs for one additional day; format: functional
Procedure, shortened: (§1)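 Design: 12 healthy males, Latin-square three-phase crossover, 4-week washout; 15 mg oral meloxicam given fasted 1 h after the last voriconazole dose. Blood taken before and at 5, 8, 12, 24, 48 h into glass tubes without anticoagulant, clotted 1 h at 37°C. Serum TxB2 measured by enzyme immunoassay. Reported as percent decrease versus each subject's own baseline.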

Homo sapiens [2] = assay: Inhibition of TxB2 production in human blood at 15 mg, po after 48 hrs by enzyme immunoassay pretreated with voriconazole at 400 mg, po every 12 hrs for 1 day and 200, po mg every 12 hrs for one additional day; format: functional; procedure, shortened: as §1
Homo sapiens [3] = assay: Toxicity in human assessed as photophobia at 400 mg, po every 12 hrs for 1 day and 200, po mg every 12 hrs for one additional day; format: organism-based; conditions: in vivo
Homo sapiens [4] = assay: Inhibition of TxB2 production in human blood at 15 mg, po after 24 hrs by enzyme immunoassay pretreated with voriconazole at 400 mg, po every 12 hrs for 1 day and 200, po mg every 12 hrs for one additional day; format: functional; procedure, shortened: as §1
Homo sapiens [5] = assay: Inhibition of TxB2 production in human blood at 15 mg, po after 12 hrs by enzyme immunoassay pretreated with voriconazole at 400 mg, po every 12 hrs for 1 day and 200, po mg every 12 hrs for one additional day; format: functional; procedure, shortened: as §1
Homo sapiens [6] = assay: Toxicity in human assessed as altered color vision changes at 400 mg, po every 12 hrs for 1 day and 200, po mg every 12 hrs for one additional day; format: organism-based; conditions: in vivo
Homo sapiens [7] = assay: Inhibition of TxB2 production in human blood at 15 mg, po after 5 hrs by enzyme immunoassay pretreated with voriconazole at 400 mg, po every 12 hrs for 1 day and 200, po mg every 12 hrs for one additional day; format: functional; procedure, shortened: as §1
Plasma [8] = assay: Fraction unbound in human at 15 mg, po pretreated with voriconazole at 400 mg, po every 12 hrs for 1 day and 200, po mg every 12 hrs for one additional day; format: ADME, organism-based; conditions: in vivo
Procedure, shortened: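 Healthy volunteers, open-label randomized crossover; 15 mg oral meloxicam given fasted 1 h after the last voriconazole dose. Plasma drawn 5 h post-dose; 1 ml ultrafiltered (YM30 filter, 1,200 x g, 25°C, 30 min). Unbound meloxicam measured by LC-MS/MS (positive ion, piroxicam internal standard; standards 0.5–50 ng/ml), all samples in one run.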

Homo sapiens [9] = assay: Inhibition of TxB2 production in human blood at 15 mg, po after 12 hrs by enzyme immunoassay; format: functional
Procedure, shortened: (§2)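 Ex vivo COX-1 index in healthy volunteers. Blood drawn without anticoagulant before and 5, 8, 12, 24, 48 h after the single oral dose, then clotted 1 h at 37°C. Serum TxB2 measured by enzyme immunoassay. Percent decrease calculated against each subject's own predose baseline, within a crossover with control or azole-pretreated phases.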

Homo sapiens [10] = assay: Inhibition of TxB2 production in human blood at 15 mg, po after 48 hrs by enzyme immunoassay pretreated with itraconazole at 200 mg, po qd for 4 days; format: functional; procedure, shortened: as §2
[11] = AUC (0 to 72 hrs) in human at 15 mg, po; format: ADME, organism-based; parameters: dose 15 mg, time < 72 hr, route oral; conditions: plasma
Procedure, shortened: (§3)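 Healthy male volunteers (n=12), randomized three-phase Latin-square crossover with 4-week washout; single oral dose after overnight fast, lunch at 4 h. Venous plasma sampled predose and 1–72 h, stored –70°C; total drug by LC-MS/MS (piroxicam internal standard). Cmax and Tmax read directly from concentration data; AUC0-72 by linear (rising) / log (descending) trapezoidal rule.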

Homo sapiens [12] = assay: Inhibition of TxB2 production in human blood at 15 mg, po after 5 hrs by enzyme immunoassay; format: functional; procedure, shortened: as §2
[13] = Tmax in human at 15 mg, po; format: ADME, organism-based; conditions: in vivo; procedure, shortened: as §3
[14] = Protein binding in human at 15 mg, po pretreated with voriconazole at 400 mg, po every 12 hrs for 1 day and 200, po mg every 12 hrs for one additional day measured after 5 hrs last post dose; format: ADME, organism-based; conditions: plasma, read-out: PPB (converted)
Procedure, shortened: (§4)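 Plasma drawn 5 h after the single oral dose in each crossover phase (control, voriconazole 400 mg q12h day 1 then 200 mg q12h day 2, or itraconazole 200 mg daily for 4 days, last azole dose 1 h before). Ultrafiltered through a YM30 membrane at 1,200 x g, 25°C, 30 min. Free drug by LC-MS/MS; bound fraction derived from free versus total.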

Homo sapiens [15] = assay: Inhibition of TxB2 production in human blood at 15 mg, po after 8 hrs by enzyme immunoassay; format: functional; procedure, shortened: as §2
Plasma [16] = assay: Fraction unbound in human plasma at 15 mg, po; format: ADME, organism-based; conditions: in vivo; procedure, shortened: as §4
Homo sapiens [17] = assay: Inhibition of TxB2 production in human blood at 15 mg, po measured up to 48 hrs by enzyme immunoassay pretreated with itraconazole at 200 mg, po qd for 4 days; format: functional, organism-based; procedure, shortened: as §2
[18] = Protein binding in human at 15 mg, po pretreated with itraconazole at 200 mg, po qd for 4 days measured after 5 hrs last post dose; format: ADME, organism-based; conditions: plasma, read-out: PPB (converted); procedure, shortened: as §4
Homo sapiens [19] = assay: Inhibition of TxB2 production in human blood at 15 mg, po after 48 hrs by enzyme immunoassay; format: functional; procedure, shortened: as §2
[20] = Cmax in human at 15 mg, po; format: ADME, organism-based; parameters: dose 15 mg, route oral; conditions: in vivo; procedure, shortened: as §3
[21] = Protein binding in human plasma at 15 mg, po after 5 hrs; format: ADME, organism-based; conditions: read-out: PPB (converted); procedure, shortened: as §4
Homo sapiens [22] = assay: Inhibition of TxB2 production in human blood at 15 mg, po after 24 hrs by enzyme immunoassay; format: functional; procedure, shortened: as §2
Plasma [23] = assay: Fraction unbound in human at 15 mg, po pretreated with itraconazole at 200 mg, po qd for 4 days; format: ADME, organism-based; conditions: in vivo, 96 h; procedure, shortened: as §4

Structure (SMILES): C[C@@H](c1ncncc1F)[C@](O)(Cn1cncn1)c1ccc(F)cc1F [VORICONAZOLE]
inhibition (INH) (Homo sapiens [1]): 46% | inhibition (INH) (Homo sapiens [2]): 14% | Activity (Homo sapiens [3]): Toxic | inhibition (INH) (Homo sapiens [4]): 31% | inhibition (INH) (Homo sapiens [5]): 49% | Activity (Homo sapiens [6]): Toxic | inhibition (INH) (Homo sapiens [7]): 37% | Fu (Plasma [8]): 0.17%

AUC(0-t) at 72 h [11]: 32400 ng·h/mL | Tmax [13]: 4 h | fraction unbound at 5 h [14]: 0.0017 | Fu (Plasma [16]): 0.18% | inhibition (Homo sapiens [17]): inactive | fraction unbound at 5 h [18]: 0.0018 | Cmax [20]: 1250 ng/mL | fraction unbound at 5 h [21]: 0.0017
Structure (SMILES): Cc1cnc(NC(=O)C2=C(O)c3ccccc3S(=O)(=O)N2C)s1 [MELOXICAM]
inhibition (INH) (Homo sapiens [9]): 56% | inhibition (INH) (Homo sapiens [10]): 29% | inhibition (INH) (Homo sapiens [12]): 30% | inhibition (INH) (Homo sapiens [15]): 37% | inhibition (INH) (Homo sapiens [19]): 25% | inhibition (INH) (Homo sapiens [22]): 28%

Fu (Plasma [23]): 0.18%
Structure (SMILES): CCC(C)n1ncn(-c2ccc(N3CCN(c4ccc(OCC5COC(Cn6cncn6)(c6ccc(Cl)cc6Cl)O5)cc4)CC3)cc2)c1=O (stereo not drawn) [ITRACONAZOLE]
